7 compounds from ChEMBL document CHEMBL2417391, “Additional cytotoxic pyridoacridine alkaloids from the ascidian Cystodytes violatinctus and biogenetic considerations” (J Nat Prod, 2013) can be followed below.

What all share (format): functional, cell-based
The subject of one test is HCT-116. Nature of the test: Cytotoxicity against human HCT116 cells after 48 hrs by MTT assay. Particulars: HCT-116, 48 h. The procedure, abridged: (§1)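 Colon lines HCT116 and SW480 kept in DMEM with 10% FBS, 2 mM L-glutamine, penicillin/streptomycin. 20 × 10^3 cells/well seeded, overnight adhesion, then 48 h treatment at 10−10 to 10−4 M, serially diluted in medium from 10−2 M DMSO stock; triplicates. Viability by MTT (3 h), formazan in 2-propanol/HCl read at 540 nm; IC50 by sigmoidal curve fitting.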
In general terms: Tetrazolium assays rely on reduction of a dye to a coloured formazan, in cell work by metabolically active cells.

Another test concerns A-375. Kind of test: Cytotoxicity against human A375 cells after 48 hrs by MTT assay. Particulars: A-375, 48 h. Summed up: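 A375 melanoma cells grown in RPMI complete medium with 10% FBS, 2 mM L-glutamine, penicillin/streptomycin. Seeded 20 × 10^3 cells/well, adhered overnight, then exposed 48 h to serial dilutions from 10−10 to 10−4 M (from 10−2 M DMSO stock) in triplicate. MTT 1 mg/mL added for 3 h, formazan dissolved in 2-propanol/HCl, absorbance 540 nm; IC50 from sigmoidal dose–response fit.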

A further test deals with SW480. Nature of the test: Cytotoxicity against human SW480 cells after 48 hrs by MTT assay. The note with it: SW480, 48 h. The procedure, abridged:
as §1

A word on the IC50: it is the concentration that gives 50% inhibition. High values mean weaker potency, low ones greater potency. Consider `CC(C)=CC(=O)NCCc1c2c3c(ccnc3c3ncsc13)-c1ccccc1N2`, for which the half-maximal inhibitory concentration (IC50) was 14.4 µM in the test on HCT-116, 11.8 µM in the test with A-375 and 8.02 µM in the test with SW480.
For `CC(C)=CC(=O)NCCc1c2c(c3nccc4c3c1Nc1ccccc1-4)NC(=O)CS2` the same measures were 19 µM, more than 10 µM and 9.99 µM.
For `C/C=C(\C)C(=O)Nc1cc2cc(O)c3nccc4c5ccccc5n1c2c34` the same measures were 18.9 µM, more than 10 µM and more than 10 µM.
As to `CC(C)=CC(=O)Nc1cc2cc(O)c3nccc4c5ccccc5n1c2c34`, the results for the half-maximal inhibitory concentration (IC50) with HCT-116, in the test on A-375 and in the test with SW480 were 4.32 µM, 6 µM and 8.48 µM, respectively.
For `C/C=C(\C)C(=O)NCCc1c2c3c(ccnc3c3ncsc13)-c1ccccc1N2` the same measures were more than 10 µM, more than 10 µM and 3.3 µM.
Consider `C/C=C(\C)C(=O)NCCc1c2c(c3nccc4c3c1Nc1ccccc1-4)NC(=O)CS2`, for which the IC50 in the test with HCT-116, with A-375 and in the test with SW480 was more than 10 µM throughout.
`O=C1c2cccnc2-c2nccc3c2c1nc1ccccc13` [ASCIDIDEMIN]: the IC50 with HCT-116 came out at 0.25 µM; with A-375, 0.38 µM; in the test on SW480, 0.1 µM.
